According to ChEMBL document CHEMBL3352166, “Structure-guided design and development of novel benzimidazole class of compounds targeting DNA gyraseB enzyme of Staphylococcus aureus” (Bioorg Med Chem, 2014):
≈ marks a conversion by molar mass, not a printed value.

Assays:
DNA gyrase = DNA gyrase (Staphylococcus aureus, UniProt P0A0K8+P20831); assay: Inhibition of Staphylococcus aureus DNA gyrase-mediated supercoiling of relaxed DNA using pBR 322 as substrate by agarose gel electrophoresis analysis; format: protein-complex assay
Staphylococcus aureus [1] = assay: Antimicrobial activity against Staphylococcus aureus MTCC 3160 after 16 to 24 hrs by agar dilution method; format: functional
How it was run: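 MIC by agar dilution per CLSI on Mueller-Hinton agar. Overnight colonies were suspended to about 10^6 cfu/mL, and 1 mL was added to 19 mL medium. Compounds were made up in 0.9% saline and tested over about 10 doubling dilutions, 100 µM to 0.1 µM. Plates ran 16-20 h at 35 °C in ambient air. MIC was the lowest concentration preventing visible growth.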

[2] = Cytotoxicity against human HEK293 cells assessed as reduction in cell viability at 100 uM after 72 hrs by MTT assay; format: cell-based; conditions: read-out: INH
How it was run: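 HEK-293 cells were seeded at 5000 per well and left 24 h, then washed. They were exposed to 100 µM in RPMI + 5% FBS + 1% penicillin/streptomycin, with final DMSO ≤0.5%, for 72 h at 37 °C in 5% CO2. DMSO-treated cultures served as controls. Viability was read by MTT at 570 nm, in triplicate, as percentage inhibition.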

Staphylococcus aureus [3] = assay: Antimicrobial activity against methicillin-resistant Staphylococcus aureus MTCC 96 after 16 to 24 hrs by agar dilution method; format: functional
How it was run: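 Agar dilution per CLSI guidelines on Mueller-Hinton agar. Overnight colonies suspended to about 10^6 cfu/mL, and 1 mL added to 19 mL medium. Stocks in 0.9% saline, tested over about 10 doubling dilutions from 100 µM to 0.1 µM. Plates incubated at 35 °C in ambient air for 16-20 h. MIC taken as the lowest concentration preventing visible growth.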

DNA gyrase subunit B = DNA gyrase subunit B (Staphylococcus aureus, UniProt P0A0K8); assay: Inhibition of Staphylococcus aureus DNA gyrase B ATPase activity
Staphylococcus aureus [4] = assay: Inhibition of biofilm formation in methicillin-resistant Staphylococcus aureus MTCC 96 after 24 hr incubation by tissue culture plate method; conditions: MTCC 96, 24 h
Danio rerio [5] = species on record: Danio rerio; assay: Cardiotoxicity in zebra fish assessed as change in heart rate up to 30 uM; format: toxicity, organism-based; conditions: zebrafish, in vivo
How it was run: (§1)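 Zebrafish larvae at 3 dpf were dosed in 24-well plates, 5 embryos per well, in 0.1% DMSO vehicle at 1–30 µM for 4 h at 28 °C. Terfenadine 20 µM was the positive control. Atrial and ventricular beats were watched by light microscopy, timing 30 beats and averaging 5 embryos per well. Results are mean ± SEM, with significance versus control.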

Staphylococcus aureus [6] = assay: Antimicrobial activity against Staphylococcus aureus infected in CD1 mouse assessed as animal protection at 25 mg/kg, iv treated 4 hrs after infection measured 24 hrs post infection
Staphylococcus aureus [7] = assay: Antimicrobial activity against Staphylococcus aureus infected in CD1 mouse assessed as animal protection at 5 mg/kg, iv treated 4 hrs after infection measured 24 hrs post infection; format: functional
How it was run: (§2)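 Female CD-1 mice (20–25 g, ten per group) were infected intraperitoneally with 3 × 10^7 cfu/mouse, slightly above LD100. Test compound was given iv at 5, 10 or 25 mg/kg at infection and 4 h post infection. Vancomycin at 5 mg/kg served as comparator. Survival was scored 24 h post infection.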

Danio rerio [8] = species on record: Danio rerio; assay: Cardiotoxicity in zebra fish assessed as AV ratio up to 30 uM; format: organism-based; conditions: zebrafish, in vivo; how it was run: as §1
Staphylococcus aureus [9] = assay: Antimicrobial activity against Staphylococcus aureus infected in CD1 mouse assessed as animal protection at 10 mg/kg, iv treated 4 hrs after infection measured 24 hrs post infection; format: functional; how it was run: as §2

Sequence of DNA gyrase subunit B (P0A0K8 whole entry): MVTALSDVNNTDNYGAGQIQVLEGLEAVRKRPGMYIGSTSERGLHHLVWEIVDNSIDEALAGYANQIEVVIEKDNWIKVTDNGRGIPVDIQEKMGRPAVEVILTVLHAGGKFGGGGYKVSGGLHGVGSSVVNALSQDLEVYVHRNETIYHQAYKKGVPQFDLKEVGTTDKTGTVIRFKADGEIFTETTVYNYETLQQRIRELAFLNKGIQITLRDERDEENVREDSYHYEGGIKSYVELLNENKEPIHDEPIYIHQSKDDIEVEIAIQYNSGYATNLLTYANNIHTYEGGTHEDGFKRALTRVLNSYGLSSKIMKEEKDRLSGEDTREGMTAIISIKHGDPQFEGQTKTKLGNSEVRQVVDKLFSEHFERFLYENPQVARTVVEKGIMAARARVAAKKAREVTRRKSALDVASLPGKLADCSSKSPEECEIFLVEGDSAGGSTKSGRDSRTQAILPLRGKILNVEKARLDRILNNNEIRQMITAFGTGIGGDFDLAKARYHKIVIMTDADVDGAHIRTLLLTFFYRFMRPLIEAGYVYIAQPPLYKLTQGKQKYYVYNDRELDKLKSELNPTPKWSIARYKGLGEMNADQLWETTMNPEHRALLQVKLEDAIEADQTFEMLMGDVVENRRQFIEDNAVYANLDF
Sequence of DNA gyrase (P0A0K8 whole entry): as above
Sequence of DNA gyrase (P20831 whole entry): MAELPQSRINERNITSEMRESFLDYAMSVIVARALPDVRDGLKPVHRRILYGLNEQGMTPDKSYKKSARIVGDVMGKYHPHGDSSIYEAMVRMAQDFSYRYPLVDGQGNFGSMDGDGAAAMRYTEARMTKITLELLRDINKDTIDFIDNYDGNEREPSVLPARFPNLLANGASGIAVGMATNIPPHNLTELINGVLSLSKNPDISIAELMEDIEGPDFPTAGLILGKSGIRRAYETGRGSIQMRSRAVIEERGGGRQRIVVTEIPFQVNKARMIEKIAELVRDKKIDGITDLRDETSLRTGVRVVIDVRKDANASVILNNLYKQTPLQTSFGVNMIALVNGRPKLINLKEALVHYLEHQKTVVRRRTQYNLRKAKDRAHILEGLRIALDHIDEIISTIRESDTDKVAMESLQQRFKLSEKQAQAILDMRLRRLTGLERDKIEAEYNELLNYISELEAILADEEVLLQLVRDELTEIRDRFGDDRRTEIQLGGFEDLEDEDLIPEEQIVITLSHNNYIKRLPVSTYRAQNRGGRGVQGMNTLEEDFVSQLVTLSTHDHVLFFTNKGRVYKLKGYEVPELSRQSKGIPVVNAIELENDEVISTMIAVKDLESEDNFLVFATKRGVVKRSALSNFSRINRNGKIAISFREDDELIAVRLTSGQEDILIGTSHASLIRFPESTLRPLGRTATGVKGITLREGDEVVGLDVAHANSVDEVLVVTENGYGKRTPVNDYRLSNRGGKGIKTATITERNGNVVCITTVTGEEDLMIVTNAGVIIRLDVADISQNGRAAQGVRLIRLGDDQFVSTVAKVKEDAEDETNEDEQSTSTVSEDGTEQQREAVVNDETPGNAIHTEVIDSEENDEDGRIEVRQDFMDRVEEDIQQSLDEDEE

SMILES: O=C(O)CSCC(=O)Nc1ccc(-c2nc3cc([N+](=O)[O-])ccc3[nH]2)cc1
- IC50 (DNA gyrase): 2.1 µM
- MIC (Staphylococcus aureus [1]): 8.09 µM (≈ 3.12 µg/mL)
- cytotoxicity at 72 h, 100 µM [2]: 25.2%
- MIC (Staphylococcus aureus [3]): 17 µM (≈ 6.56 µg/mL)
- IC50 (DNA gyrase subunit B): 3.13 µM
- IC50 (Staphylococcus aureus [4]): 10.3 µM

SMILES: O=C(O)CCCC(=O)Nc1ccc(-c2nc3cc(F)ccc3[nH]2)cc1
- IC50 (DNA gyrase): 1.13 µM
- MIC (Staphylococcus aureus [1]): 4.57 µM (≈ 1.56 µg/mL)
- Activity (Danio rerio [5]): Non-toxic
- Activity (Staphylococcus aureus [6]): 100%
- cytotoxicity at 72 h, 100 µM [2]: 7.59%
- MIC (Staphylococcus aureus [3]): 9.15 µM (≈ 3.12 µg/mL)
- Activity (Staphylococcus aureus [7]): 60%
- Activity (Danio rerio [8]): Non-toxic
- IC50 (DNA gyrase subunit B): 1.32 µM
- Activity (Staphylococcus aureus [9]): 80%
- IC50 (Staphylococcus aureus [4]): 9.63 µM

SMILES: O=C(O)COCC(=O)Nc1ccc(-c2nc3cc(Cl)ccc3[nH]2)cc1
- IC50 (DNA gyrase): 12.5 µM
- MIC (Staphylococcus aureus [1]): 34.7 µM (≈ 12.5 µg/mL)
- cytotoxicity at 72 h, 100 µM [2]: 29.7%
- MIC (Staphylococcus aureus [3]): 69.5 µM (≈ 25 µg/mL)
- IC50 (DNA gyrase subunit B): 15.3 µM
- IC50 (Staphylococcus aureus [4]): 71.2 µM

SMILES: O=C(O)CSCC(=O)Nc1ccc(-c2nc3cc(Cl)ccc3[nH]2)cc1
- IC50 (DNA gyrase): 12.1 µM
- MIC (Staphylococcus aureus [1]): 4.15 µM (≈ 1.56 µg/mL)
- cytotoxicity at 72 h, 100 µM [2]: 23%
- MIC (Staphylococcus aureus [3]): 4.15 µM (≈ 1.56 µg/mL)
- IC50 (DNA gyrase subunit B): 13.8 µM
- IC50 (Staphylococcus aureus [4]): 9.72 µM

SMILES: O=C(O)COCC(=O)Nc1ccc(-c2nc3cc([N+](=O)[O-])ccc3[nH]2)cc1
- IC50 (DNA gyrase): 5.8 µM
- MIC (Staphylococcus aureus [1]): 33.8 µM (≈ 12.5 µg/mL)
- cytotoxicity at 72 h, 100 µM [2]: 31.3%
- MIC (Staphylococcus aureus [3]): 47 µM (≈ 17.4 µg/mL)
- IC50 (DNA gyrase subunit B): 8.51 µM
- IC50 (Staphylococcus aureus [4]): 83.2 µM

SMILES: COc1ccc2[nH]c(-c3ccc(NC(=O)COCC(=O)O)cc3)nc2c1
- IC50 (DNA gyrase): 3.06 µM
- MIC (Staphylococcus aureus [1]): 17.6 µM (≈ 6.25 µg/mL)
- cytotoxicity at 72 h, 100 µM [2]: 23.3%
- MIC (Staphylococcus aureus [3]): 17.6 µM (≈ 6.25 µg/mL)
- IC50 (DNA gyrase subunit B): 4.34 µM
- IC50 (Staphylococcus aureus [4]): 31.7 µM

SMILES: COc1ccc2[nH]c(-c3ccc(NC(=O)CSCC(=O)O)cc3)nc2c1
- IC50 (DNA gyrase): 16 µM
- MIC (Staphylococcus aureus [1]): 67.3 µM (≈ 25 µg/mL)
- cytotoxicity at 72 h, 100 µM [2]: 22.6%
- MIC (Staphylococcus aureus [3]): 67.3 µM (≈ 25 µg/mL)
- IC50 (DNA gyrase subunit B): 9.31 µM
- IC50 (Staphylococcus aureus [4]): > 100 µM

SMILES: O=C(O)COCC(=O)Nc1ccc(-c2nc3cccnc3[nH]2)cc1
- IC50 (DNA gyrase): 4.7 µM
- MIC (Staphylococcus aureus [1]): 19.1 µM (≈ 6.25 µg/mL)
- cytotoxicity at 72 h, 100 µM [2]: 38.7%
- MIC (Staphylococcus aureus [3]): 38.3 µM (≈ 12.5 µg/mL)
- IC50 (DNA gyrase subunit B): 6.93 µM
- IC50 (Staphylococcus aureus [4]): 82.5 µM

SMILES: O=C(O)CSCC(=O)Nc1ccc(-c2nc3cccnc3[nH]2)cc1
- IC50 (DNA gyrase): 1.7 µM
- MIC (Staphylococcus aureus [1]): 4.55 µM (≈ 1.56 µg/mL)
- cytotoxicity at 72 h, 100 µM [2]: 31.9%
- MIC (Staphylococcus aureus [3]): 9.12 µM (≈ 3.12 µg/mL)
- IC50 (DNA gyrase subunit B): 2.31 µM
- IC50 (Staphylococcus aureus [4]): 11.3 µM
